Data: ChEMBL document CHEMBL3232976, “Investigation of the cytotoxic, genotoxic, and apoptosis-inducing effects of estragole isolated from fennel (Foeniculum vulgare)” (J Nat Prod, 2014)

Tests used:
HepG2 [1] = experiment: Cytotoxicity against human HepG2 cells assessed as cell viability at 42.28 ug/ml after 4 hrs by MTT assay relative to control; type: functional; conditions: HepG2, 4 h, read-out: Activity
Method in brief: (§1)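 HepG2 seeded at 1 × 10^5 cells/well in phenol red-free MEM, grown 24 h, then exposed 4 h to eight concentrations (dissolved in MEM; 2% Triton X100 positive control). MTT 1 mg/mL added for 2 h at 37 °C, formazan dissolved in 2-propanol, A570 minus A650. Viability as % of untreated controls; three independent experiments, mean ± SEM.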

HepG2 [2] = experiment: Cytotoxicity against human HepG2 cells assessed as cell viability at 21.14 ug/ml after 4 hrs by MTT assay relative to control; type: functional; conditions: HepG2, 4 h, read-out: Activity; method in brief: as §1
HepG2 [3] = experiment: Cytotoxicity against human HepG2 cells assessed as cell viability at 10.57 ug/ml after 4 hrs by MTT assay relative to control; type: functional; conditions: HepG2, 4 h, read-out: Activity; method in brief: as §1
HepG2 [4] = experiment: Cytotoxicity against human HepG2 cells assessed as cell viability at 5.28 ug/ml after 4 hrs by MTT assay relative to control; type: functional; conditions: HepG2, 4 h, read-out: Activity; method in brief: as §1
HepG2 [5] = experiment: Cytotoxicity against human HepG2 cells assessed as cell viability at 2.64 ug/ml after 4 hrs by MTT assay relative to control; type: functional; conditions: HepG2, 4 h, read-out: Activity; method in brief: as §1
HepG2 [6] = experiment: Cytotoxicity against human HepG2 cells assessed as cell viability at 1.32 ug/ml after 4 hrs by MTT assay relative to control; type: functional; conditions: HepG2, 4 h, read-out: Activity; method in brief: as §1
HepG2 [7] = experiment: Cytotoxicity against human HepG2 cells assessed as cell viability at 0.67 ug/ml after 4 hrs by MTT assay relative to control; type: functional; conditions: HepG2, 4 h, read-out: Activity; method in brief: as §1
HepG2 [8] = experiment: Cytotoxicity against human HepG2 cells assessed as cell viability at 84.55 ug/ml after 4 hrs by trypan blue dye exclusion assay relative to control; type: functional; conditions: HepG2, 4 h, read-out: Activity
Method in brief: (§2)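 Cells seeded at 5 × 10^5/well, grown 24 h, then exposed 4 h to the three highest MTT-tested concentrations. Trypan blue exclusion read on an automated cell counter, unstained cells counted as viable. Viability as % of total cells; three independent experiments, mean ± SEM.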

HepG2 [9] = experiment: Cytotoxicity against human HepG2 cells assessed as cell viability at 42.28 ug/ml after 4 hrs by trypan blue dye exclusion assay relative to control; type: functional; conditions: HepG2, 4 h, read-out: Activity; method in brief: as §2
HepG2 [10] = experiment: Cytotoxicity against human HepG2 cells assessed as cell viability at 21.14 ug/ml after 4 hrs by trypan blue dye exclusion assay relative to control; type: functional; conditions: HepG2, 4 h, read-out: Activity; method in brief: as §2
HepG2 [11] = experiment: Cytotoxicity against human HepG2 cells assessed as cell viability at 84.55 ug/ml after 4 hrs by AO/DAPI double staining relative to control; type: functional; conditions: HepG2, 4 h, read-out: Activity
Method in brief: (§3)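 Cells seeded at 5 × 10^5/well, grown 24 h, exposed 4 h to the three highest MTT-tested concentrations. Cell suspension loaded into cassettes coated with acridine orange (all cells) and DAPI (nonviable cells), then counted by automated fluorescence image analysis. Viability as % of total cells; three independent experiments, mean ± SEM.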

HepG2 [12] = experiment: Cytotoxicity against human HepG2 cells assessed as cell viability at 42.28 ug/ml after 4 hrs by AO/DAPI double staining relative to control; type: functional; conditions: HepG2, 4 h, read-out: Activity; method in brief: as §3
HepG2 [13] = experiment: Cytotoxicity against human HepG2 cells assessed as cell viability at 21.14 ug/ml after 4 hrs by AO/DAPI double staining relative to control; type: functional; conditions: HepG2, 4 h, read-out: Activity; method in brief: as §3
HepG2 [14] = experiment: Induction of early apoptosis in human HepG2 cells assessed as decrease mitochondrial membrane potential at 84.55 ug/ml after 4 hrs by JC-1 staining relative to control; type: functional; set-up: scale not given: the % may be the effect or the level left
Method in brief: (§4)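 Cells seeded 48 h before a 4 h exposure; 0.5 μM valinomycin for 4 h as depolarizing positive control. Stained with JC-1 plus DAPI (necrotic cells), read by automated fluorescence image cytometry. Depolarization seen as a fall in red/green ratio; gated as % depolarized cells. Three independent experiments, mean ± SEM.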

HepG2 [15] = experiment: Induction of early apoptosis in human HepG2 cells assessed as decrease mitochondrial membrane potential at 42.28 ug/ml after 4 hrs by JC-1 staining relative to control; type: functional; set-up: scale not given: the % may be the effect or the level left; method in brief: as §4
HepG2 [16] = experiment: Induction of early apoptosis in human HepG2 cells assessed as decrease mitochondrial membrane potential at 21.14 ug/ml after 4 hrs by JC-1 staining relative to control; type: functional; set-up: scale not given: the % may be the effect or the level left; method in brief: as §4
HepG2 [17] = experiment: Induction of late apoptosis in human HepG2 cells assessed as induction of DNA fragmentation at 84.55 ug/ml after 4 hrs by […] relative to control; type: functional
Method in brief: (§5)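 Cells seeded 48 h before a 4 h exposure; 1 μM staurosporine positive control. Cells permeabilized with ethanol, washed to remove low-molecular-weight DNA, stained with DAPI, and DNA content read by automated image cytometry. Result as % sub-G1 cells below a manually set G1/G0 peak. Three independent experiments, mean ± SEM.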

HepG2 [18] = experiment: Induction of late apoptosis in human HepG2 cells assessed as induction of DNA fragmentation at 42.28 ug/ml after 4 hrs by […] relative to control; type: functional; method in brief: as §5
HepG2 [19] = experiment: Induction of late apoptosis in human HepG2 cells assessed as induction of DNA fragmentation at 21.14 ug/ml after 4 hrs by […] relative to control; type: functional; method in brief: as §5
HepG2 [20] = experiment: Cytotoxicity against human HepG2 cells assessed as cell viability at 84.55 ug/ml after 4 hrs by MTT assay relative to control; type: functional; conditions: HepG2, 4 h, read-out: Activity; method in brief: as §1
HepG2 [21] = experiment: Genotoxicity in human HepG2 cells assessed as DNA strand-breakage at 84.55 ug/ml after 4 hrs by alkaline comet assay; conditions: hepg2, 4 h
HepG2 [22] = experiment: Genotoxicity in human HepG2 cells assessed as DNA strand-breakage at 42.28 ug/ml after 4 hrs by alkaline comet assay; conditions: hepg2, 4 h
HepG2 [23] = experiment: Genotoxicity in human HepG2 cells assessed as DNA strand-breakage at 21.14 ug/ml after 4 hrs by alkaline comet assay; conditions: hepg2, 4 h
HepG2 [24] = experiment: Induction of late apoptosis in human HepG2 cells assessed as induction of DNA fragmentation at 1 uM after 4 hrs by […] relative to control; type: functional; method in brief: as §5
HepG2 [25] = experiment: Induction of early apoptosis in human HepG2 cells assessed as decrease mitochondrial membrane potential at 0.5 uM after 4 hrs by JC-1 staining relative to control; type: functional; set-up: scale not given: the % may be the effect or the level left; method in brief: as §4

## C=CCc1ccc(OC)cc1 [ESTRAGOLE]
HepG2 [1]
  viability at 42.28 µg/mL: 108%
HepG2 [2]
  viability at 21.14 µg/mL: 110%
HepG2 [3]
  viability at 10.57 µg/mL: 117%
HepG2 [4]
  viability at 5.28 µg/mL: 104%
HepG2 [5]
  viability at 2.64 µg/mL: 101%
HepG2 [6]
  viability at 1.32 µg/mL: 94.8%
HepG2 [7]
  viability at 0.67 µg/mL: 106%
HepG2 [8]
  viability at 84.55 µg/mL: 85%
HepG2 [9]
  viability at 42.28 µg/mL: 93.3%
HepG2 [10]
  viability at 21.14 µg/mL: 92.7%
HepG2 [11]
  viability at 84.55 µg/mL: 90.2%
HepG2 [12]
  viability at 42.28 µg/mL: 91.7%
HepG2 [13]
  viability at 21.14 µg/mL: 90.9%
HepG2 [14]
  Activity: 13.2%
HepG2 [15]
  Activity: 12.3%
HepG2 [16]
  Activity: 15.9%
HepG2 [17]
  Activity: 4.9%
HepG2 [18]
  Activity: 3.7%
HepG2 [19]
  Activity: 3.4%
HepG2 [20]
  viability at 84.55 µg/mL: 103%
HepG2 [21]
  Activity: Non-toxic
HepG2 [22]
  Activity: Non-toxic
HepG2 [23]
  Activity: Non-toxic

## CN[C@@H]1C[C@H]2O[C@@](C)([C@@H]1OC)n1c3ccccc3c3c4c(c5c6ccccc6n2c5c31)C(=O)NC4 [STAUROSPORINE]
HepG2 [24]
  Activity: 21.1%

## CC(C)[C@@H]1NC(=O)[C@H](C)OC(=O)[C@@H](C(C)C)NC(=O)[C@@H](C(C)C)OC(=O)[C@H](C(C)C)NC(=O)[C@H](C)OC(=O)[C@@H](C(C)C)NC(=O)[C@@H](C(C)C)OC(=O)[C@H](C(C)C)NC(=O)[C@H](C)OC(=O)[C@@H](C(C)C)NC(=O)[C@@H](C(C)C)OC1=O [VALINOMYCIN]
HepG2 [25]
  Activity: 40.3%
